Screening data (PubChem BioAssay)
Kir21 inh: Kir2.1 (mouse) channel inhibition | P35561 | AID 1672 | 310,000 compounds, 0.85% hits | HEK293-Kir2.1, FluxOR thallium flux fluorescence; hits give low values | B-score at 10 µM;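 active means fluorescence ratio B-score at or below minus 3 SD of library scores, with starting-brightness B-score within 2 SD, cut at about -4.2 in these data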;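 further: channel flux triggered by added potassium and thallium sulfate stimulus; B-score of peak minus minimum fluorescence over baseline after thallium stimulus; more negative B-score means stronger Kir2.1 block with less thallium influx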
hERG protect: shields human hERG channel from block by proarrhythmic agents; activation (rescue from dofetilide block), less the hit threshold, % at 10 µM; CHO-hERG, FluxOR thallium flux, dofetilide IC70 present; Q12809; 310,000 compounds, 0.51% hits;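 active means activation above the mean of controls blocked by dofetilide plus 5 SD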;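 further: thallium influx through hERG after potassium depolarization seen as dye fluorescence rise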
KCNK9 block: blocks the human KCNK9 two-pore domain potassium channel | Q9NPC2 | 310,000 compounds, 1.2% hits | HEK293 KCNK9, FluxOR thallium flux fluorescence; hits give low values | B-score at 10 µM;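 active means ratio B-score over 3 SD below the library mean, with starting fluorescence within 5 SD of its mean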;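 further: negative B-score means less thallium flux so channel inhibition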
KCNK3 inh: human KCNK3 channel inhibition, primary screen | O14649 | CHO-KCNK3 thallium flux, FluxOR fluorescence; hits give low values | B-score at 10 µM | 340,000 compounds, 0.84% hits;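 active means B-score under library mean minus 4 SD, starting fluorescence ratio at most library mean plus 5 SD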;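 further: more negative B-score means stronger inhibition of thallium flux through KCNK3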
Target sequence (O14649 whole entry, looked up): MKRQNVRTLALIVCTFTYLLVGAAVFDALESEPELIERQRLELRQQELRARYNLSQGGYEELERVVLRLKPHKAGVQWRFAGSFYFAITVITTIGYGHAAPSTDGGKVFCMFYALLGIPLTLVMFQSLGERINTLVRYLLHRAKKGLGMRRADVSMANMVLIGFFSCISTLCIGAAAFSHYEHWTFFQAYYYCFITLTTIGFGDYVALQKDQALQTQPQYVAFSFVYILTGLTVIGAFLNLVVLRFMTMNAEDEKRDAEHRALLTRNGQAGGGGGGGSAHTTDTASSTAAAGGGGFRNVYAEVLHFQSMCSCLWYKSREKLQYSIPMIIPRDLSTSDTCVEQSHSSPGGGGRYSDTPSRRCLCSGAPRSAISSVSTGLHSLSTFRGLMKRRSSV
KCNQ1 pot: human KCNQ1 channel potentiation or activation; P51787; CHO-K1 KCNQ1, thallium flux FluxOR fluorescence; hits give high values; B-score at 10 µM; 310,000 compounds, 0.35% hits;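 active means fluorescence ratio B-score, a plate-corrected score, at least three library SD, with initial intensity B-score within 5 SD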
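System: CHO-K1 cells stably expressing KCNQ1 / Medium: assay buffer for compound exposure, DMSO matched across wells / Reagent: thallium- and potassium-containing depolarizing buffer / Compound: one concentration, matched DMSO / Incubation: 20 min compound pretreatment at room temperature / Measured by: kinetic FluxOR fluorescence, 10 s baseline plus 110 s post-stimulus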
KCNQ1 inh: human KCNQ1 channel inhibition. P51787. CHO-K1 KCNQ1, FluxOR thallium flux fluorescence; hits give high values. B-score at 10 µM. 310,000 compounds, 1.3% hits;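 active means compounds whose thallium flux B-score, printed positive for inhibition, exceeds three library SD while starting fluorescence stays within three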;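 further: channel opened by potassium depolarization with thallium stimulus after 20 min compound exposure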
KCNK9 block conf: confirmation of human KCNK9 potassium channel inhibitors. inhibition, % at 10 µM. shares compounds with KCNK9 block. 4,900 compounds, 43% hits. AID 492992. HEK293 KCNK9 cells, FluxOR thallium flux fluorescence;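 active means thallium signal inhibited by more than 5 SD of the compound-free buffer control wells, on both duplicate plates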;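 further: 0% = assay buffer control wells without compound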
Kir2-1 spec: tests whether KCNK9 modulators also affect mouse Kir2.1 | inhibition, % at 10 µM | 4,900 compounds, 4% hits | AID 492993 | Kir2.1 cells, FluxOR thallium flux fluorescence | shares compounds with KCNK9 block;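 active means thallium signal drop more than 5 SD beyond the mean of the no-compound control wells, seen in both duplicate plates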;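 further: signal is fluorescence rise after thallium addition divided by baseline fluorescence; plate controls were assay buffer only for no effect and full block by chlorpromazine control for full effect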
KCNK9 uninduced: second counter-screen for KCNK9 modulators: effect in non-induced cells; shares compounds with KCNK9 block; inhibition, % at 10 µM; 4,900 compounds, 40% hits; non-induced KCNK9-HEK293, FluxOR thallium flux;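 active means thallium signal drop beyond 5 SD of the untreated control mean, on both duplicate plates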;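 further: plate controls were buffer only IC0 wells for no effect and SID17386958 at its maximal inhibitory level for full effect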
An asterisk follows results filed as active; i = inactive; · = not tested or not shown; ! = not confirmed by another sample. Compounds with a hit are over-represented: about 3.7% of the library has one in this group of screens.

SMILES	Kir21 inh	hERG protect	KCNK9 block	KCNK3 inh	KCNQ1 pot	KCNQ1 inh	KCNK9 block conf	Kir2-1 spec	KCNK9 uninduced
COc1ccc(N2CCN(C(=O)CSc3ncnc4scc(-c5ccc(C)cc5)c34)CC2)cc1	-0.27	-11	i	i	i	i	i	i	i
CC(=O)C1=NN(c2ccccc2)C(c2ccc3c(c2)OCO3)N1c1ccc(N2CCOCC2)cc1 (stereo unspecified)	-1	-8	i	i	i	i	·	·	·
CCc1ccccc1Nc1ncnc2ccccc12	-2.4	-1	i	i	i	i	·	·	·
CC(=O)c1cccc(NC(=O)CN2CCc3cc4c(cc3C2)OCCCO4)c1	-0.11	-13	i	i	i	i	·	·	·
COc1ccccc1C(=O)C1CCCN(C(=O)CCc2ccccn2)C1 (stereo unspecified)	-1.5	-4	i	i	i	i	·	·	·
O=C1NC(=S)SC1=Cc1ccc2c(c1)OCO2	·	·	·	i	·	·	·	·	·
Cc1ccc(CN2CCSc3ccc(C(=O)NC4CCCC4)cc32)cc1	1	-8	-11*	i	i	i	52%*	i	31%*
COc1cccc(OCc2nc(-c3ccc(Br)o3)no2)c1	-3.7	-13	i	i	i	i	i	i	i
O=c1c(Cc2ccc(F)cc2)c(O)ccn1Cc1cccc(Cl)c1	-0.26	-7	i	i	i	i	·	·	·
O=C(CSc1nc(Nc2ccccc2)nc(N2CCOCC2)n1)Nc1ccc([N+](=O)[O-])cc1	-0.18	-12	i	i	i	i	·	·	·
CC(N)C(=O)NC(C(=O)N1CCCC1C(=O)NC(c1ccccc1)c1ccccc1)C(C)C (stereo unspecified)	·	·	·	i	·	·	·	·	·
O=C(Nc1cc(S(=O)(=O)N2CCOCC2)ccc1Cl)C(=O)c1c(-c2ccccc2)cc2ccccn12	-0.09	-5	-8.2*	i	i	i	i	i	i
Cc1cc(/C=N/Nc2ccc([N+](=O)[O-])cn2)c(C)n1-c1ccccc1	0.06	-3	i	i	i	i	·	·	·
Cc1noc(C)c1S(=O)(=O)N(C)CC(=O)Nc1ccc(F)cc1	0.02	-2	-11*	i	i	i	i	i	i
COc1ccc(-c2oc3ccccc3c(=O)c2OCC(=O)O)cc1	1	-9	i	i	i	i	·	·	·
O=c1c(Cc2ccc(Cl)cc2Cl)c(O)ccn1Cc1ccc(Cl)cc1	0.95	-9	i	i	i	8*	i	i	i
COc1ccc(O)c(C(=O)CC(=O)c2ccc(F)cc2)c1	-2.2	-1	i	i	i	i	·	·	·
COc1ccc(NC(=O)c2ccc(-c3nn(C)c(=O)c4ccccc34)cc2)cc1	-2.1	-6	i	i	i	i	·	·	·
CCN1CCN(CCCNC(=O)c2ccc3c(c2)NC(=O)/C(=C\c2cccc(C)c2)S3)CC1	-4.1	-33	i	i	i	i	·	·	·
CC(=C/c1ccc(C(C)C)cc1)/C=N/NC(=O)CSc1ccccn1	2.1	-2	-20*	i	i	i	60%*	i	45%*
COc1ccc(C(C)NC(=O)c2ccccc2)cc1 (stereo unspecified)	-0.04	-8	i	i	i	i	·	·	·
O=S(=O)(c1ccc(Cl)s1)N1CCN(CCc2ccccc2)CC1	0.66	-7	i	i	i	i	i	i	i
O=C(N/N=C/c1ccccn1)c1cc(-c2ccc(Cl)cc2)nc2ccccc12	-0.24	-11	i	i	i	i	·	·	·
O=C(c1ccccc1)c1ccc2cc(O)ccc2c1	2.5	-13	i	i	i	i	i	i	i
CC(C)(C)c1ccc(Cn2cnc(-c3ccc([N+](=O)[O-])cc3)c2)cc1	-0.81	-8	i	i	i	i	i	i	i
SMILES	Kir21 inh	hERG protect	KCNK9 block	KCNK3 inh	KCNQ1 pot	KCNQ1 inh	KCNK9 block conf	Kir2-1 spec	KCNK9 uninduced
Cc1ccc(C)c(NS(=O)(=O)c2cc(C(=O)Nc3ccccc3-c3ccccc3)ccc2C)c1	0.35	-12	-12*	-9.9*	i	i	42%*	i	42%*
COc1ccc(/C=C(\C#N)C(=O)NCCc2ccccc2)cc1OCc1ccccc1	0.6	-19	i	i	i	i	i	i	i
Cc1cccc(OCCNC(=O)c2cccc(Oc3ccc(C(F)(F)F)cc3[N+](=O)[O-])c2)c1	0.3	-9	i	i	i	i	i	i	i
Cc1cccc(C)c1-n1c(C)cc(/C=N/NC(=O)CSc2ncccn2)c1C	-0.67	-12	-9.5*	i	i	i	50%*	i	28%*
NN(Cc1ccccc1)C(=S)Nc1ccc(Cl)c(Cl)c1	-1.4	-6	i	i	i	i	·	·	·
Cc1ccc(S(=O)(=O)N2[C@@H](c3ccc(C(C)C)cc3)C(C(=O)O)=C[C@H]2C(C)(C)C)cc1	·	·	·	i	·	·	·	·	·
Cc1cc(C(=O)N2CCN(C(c3ccccc3)c3ccccc3)CC2)on1	0.17	-11	i	i	i	i	·	·	·
O=C(O)COc1c(-c2ccco2)oc2ccccc2c1=O	-0.27	-7	i	i	i	i	·	·	·
O=C(CCC(=O)c1ccc(Oc2ccccc2)cc1)Nc1cccc(Cl)c1Cl	0.06	-16	i	i	i	i	i	i	26%*
O=C(Nc1cccnc1)c1cc(-c2cccc(Cl)c2)on1	-1.4	-2	i	i	i	i	·	·	·
CCOC(=O)C1CCN(C(=O)c2ccc(Oc3cc(Cl)cc(Cl)c3)o2)CC1	0.1	-1	i	i	i	i	i	i	i
Cc1ccc(Oc2cc(NN3CCCCC3)c([N+](=O)[O-])cc2[N+](=O)[O-])c(Cl)c1	0.07	-5	i	i	i	i	·	·	·
O=C(Cn1cnc2ccccc21)Nc1cccc(S(=O)(=O)N2CCCC2)c1	·	·	·	i	·	·	·	·	·
